Source: publication PMC6205205 (Medicinal chemistry (Shariqah (United Arab Emirates)), 2018)
Entries after “also recorded” stand apart in the source; their conditions may differ.

biological target: WT IDH1 (Homo sapiens, UniProt O75874); assay: Enzyme inhibition of wild-type IDH1; type: biochemical; settings: not given
Sequence (O75874 whole entry): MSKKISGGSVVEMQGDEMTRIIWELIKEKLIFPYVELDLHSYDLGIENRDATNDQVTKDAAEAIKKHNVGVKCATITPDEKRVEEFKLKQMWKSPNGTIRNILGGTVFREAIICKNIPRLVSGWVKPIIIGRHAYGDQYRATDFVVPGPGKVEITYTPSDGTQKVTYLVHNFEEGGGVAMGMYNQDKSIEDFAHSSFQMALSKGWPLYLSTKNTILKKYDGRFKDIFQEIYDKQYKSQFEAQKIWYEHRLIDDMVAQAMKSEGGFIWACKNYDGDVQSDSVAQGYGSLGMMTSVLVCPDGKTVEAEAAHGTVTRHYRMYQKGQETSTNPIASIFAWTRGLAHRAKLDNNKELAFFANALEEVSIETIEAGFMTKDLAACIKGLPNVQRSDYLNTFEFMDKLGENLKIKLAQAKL

Ki	Structure (SMILES)
> 50 µM	O=S(=O)(Nc1cc(Br)c(O)c2ccccc12)c1ccc(Br)cc1 [Compound 2, 4-bromo-N-(3-bromo-4-hydroxynaphthalen-1-yl)benzenesulfonamide]
> 50 µM	Cc1ccc(S(=O)(=O)Nc2cc(Br)c(O)c3ccccc23)cc1 [Compound 9, N-(3-bromo-4-hydroxynaphthalen-1-yl)-4-methylbenzenesulfonamide]
> 50 µM	O=S(=O)(Nc1cc(Br)c(O)c2ccccc12)c1ccc(-c2ccccc2)cc1 [Compound 10, N-(3-bromo-4-hydroxynaphthalen-1-yl)-[1,1’-biphenyl]-4-sulfonamide]
> 50 µM	O=S(=O)(Nc1cc(Br)c(O)c2ccccc12)c1ccc2ccccc2c1 [Compound 11, N-(3-bromo-4-hydroxynaphthalen-1-yl)naphthalene-2-sulfonamide]

biological target: R132C IDH1 (Homo sapiens, UniProt O75874, R132C); assay: Enzyme inhibition of R132C mutant IDH1; type: biochemical; settings: not given
Sequence (O75874 whole entry R132C): as the sequence (O75874 whole entry) above, with R132C counted along it

Ki	Structure (SMILES)
> 50 µM	O=S(=O)(Nc1cc(Br)c(O)c2ccccc12)c1ccc(Br)cc1 [Compound 2, 4-bromo-N-(3-bromo-4-hydroxynaphthalen-1-yl)benzenesulfonamide]
> 50 µM	Cc1ccc(S(=O)(=O)Nc2cc(Br)c(O)c3ccccc23)cc1 [Compound 9, N-(3-bromo-4-hydroxynaphthalen-1-yl)-4-methylbenzenesulfonamide]
36 µM	O=S(=O)(Nc1cc(Br)c(O)c2ccccc12)c1ccc(-c2ccccc2)cc1 [Compound 10, N-(3-bromo-4-hydroxynaphthalen-1-yl)-[1,1’-biphenyl]-4-sulfonamide]
> 50 µM	O=S(=O)(Nc1cc(Br)c(O)c2ccccc12)c1ccc2ccccc2c1 [Compound 11, N-(3-bromo-4-hydroxynaphthalen-1-yl)naphthalene-2-sulfonamide]

biological target: T1, IDH1(R132H) (Homo sapiens, UniProt O75874, R132H); assay: Steady-state kinetic study, mode of inhibition; type: biochemical; settings: variable NADPH, Michaelis-Menten plot
T1 sequence (O75874 whole entry R132H): as the sequence (O75874 whole entry) above, with R132H counted along it
Summary of the method: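 IDH1(R132H) was expressed in E. coli and purified. Initial velocities were taken as the linear rate of NADPH consumption, followed by UV absorbance at 340 nm. Test compound, α-KG and NADPH levels were each varied. Data were fitted to competitive, noncompetitive and uncompetitive models, and the best model was chosen by highest R² and lowest AICc.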

Structure (SMILES)	Mode of inhibition against the cofactor NADPH
Cc1ccc(S(=O)(=O)Nc2cc(Br)c(O)c3ccccc23)cc1 [Compound 9, N-(3-bromo-4-hydroxynaphthalen-1-yl)-4-methylbenzenesulfonamide]	noncompetitive mode of action; also recorded: non-competitive inhibitor

same assay, conditions: variable α-KG, Lineweaver-Burk plot

Mode of inhibition against the substrate α-KG	Structure (SMILES)
competitive inhibitor	Cc1ccc(S(=O)(=O)Nc2cc(Br)c(O)c3ccccc23)cc1 [Compound 9, N-(3-bromo-4-hydroxynaphthalen-1-yl)-4-methylbenzenesulfonamide]

tested on: BXD-3752 glioma cells without IDH1 mutation; assay: Inhibition of proliferation of glioma stem-like cells; type: cell-based, human; settings: 5 μM, 14 days treatment, no IDH1 mutation
Summary of the method: (§1)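 Patient-derived glioma cells grown as neurospheres in serum-free medium at 37 °C, 5% CO₂, 100% humidity. Cells seeded at 2000/well and exposed to increasing concentrations of test compound for 14 days. Viability read by Cell Counting Kit-8 following the kit protocol.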

Structure (SMILES)	Activity against proliferation of BXD-3752 glioma cells
Cc1ccc(-c2cc(NS(=O)(=O)c3ccc(C)cc3)c3ccccc3c2O)cc1 [Compound 3, N-(4-hydroxy-3-(p-tolyl)naphthalen-1-yl)-4-methylbenzenesulfonamide]	did not exhibit activity
Cc1ccc(S(=O)(=O)Nc2cc(Br)c(O)c3ccccc23)cc1 [Compound 9, N-(3-bromo-4-hydroxynaphthalen-1-yl)-4-methylbenzenesulfonamide]	did not show activity; also recorded: did not significantly affect growth
O=S(=O)(Nc1cc(Br)c(O)c2ccccc12)c1ccc(-c2ccccc2)cc1 [Compound 10, N-(3-bromo-4-hydroxynaphthalen-1-yl)-[1,1’-biphenyl]-4-sulfonamide]	did not show activity; also recorded: did not significantly affect growth

biological target: T1, IDH1(R132H); assay: IDH1; type: biochemical; settings: not given

Structure (SMILES)	Ki
O=S(=O)(Nc1cc(Oc2ccccc2)c(O)c2ccccc12)c1ccc(Br)cc1 [Compound 1, 4-bromo-N-(4-hydroxy-3-phenoxynaphthalen-1-yl)benzenesulfonamide]	8.2 µM
O=S(=O)(Nc1cc(Br)c(O)c2ccccc12)c1ccc(Br)cc1 [Compound 2, 4-bromo-N-(3-bromo-4-hydroxynaphthalen-1-yl)benzenesulfonamide]	4.1 µM
O=C(O)CCc1cc(NS(=O)(=O)c2ccc(Br)cc2)c2ccccc2c1O [Compound 5, 3-(4-((4-bromophenyl)sulfonamido)-1-hydroxynaphthalen-2-yl)propanoic acid]	17.5 µM
O=P(O)(O)CCc1cc(NS(=O)(=O)c2ccc(Br)cc2)c2ccccc2c1O [Compound 6, (2-(4-((4-bromophenyl)sulfonamido)-1-hydroxynaphthalen-2-yl)ethyl)phosphonic acid]	2.4 µM
O=S(=O)(Nc1cc(Br)c(O)c2ccccc12)c1ccc(F)cc1 [Compound 8, N-(3-bromo-4-hydroxynaphthalen-1-yl)-4-fluorobenzenesulfonamide]	~25 µM
Cc1ccc(S(=O)(=O)Nc2cc(Br)c(O)c3ccccc23)cc1 [Compound 9, N-(3-bromo-4-hydroxynaphthalen-1-yl)-4-methylbenzenesulfonamide]	1.2 µM
O=S(=O)(Nc1cc(Br)c(O)c2ccccc12)c1ccc2ccccc2c1 [Compound 11, N-(3-bromo-4-hydroxynaphthalen-1-yl)naphthalene-2-sulfonamide]	0.8 µM
Cc1ccc(S(=O)(=O)Nc2ccc(O)c3ccccc23)cc1 [Compound 12, N-(4-hydroxynaphthalen-1-yl)-4-methylbenzenesulfonamide]	6.8 µM
O=S(=O)(Nc1ccc(O)c2ccccc12)c1ccccc1 [Compound 13, N-(4-hydroxynaphthalen-1-yl)benzenesulfonamide]	11.1 µM
O=S(=O)(Nc1ccc(F)c(Cl)c1)c1ccc(Br)cc1 [Compound 20, 4-bromo-N-(3-chloro-4-fluorophenyl)benzenesulfonamide]	16.1 µM

The remaining lines, values ahead:

Ki	Structure (SMILES)
10.2 µM	COc1ccc(S(=O)(=O)Nc2cc(CCC(=O)O)c(O)c3ccccc23)cc1 [Compound 7, 3-(1-hydroxy-4-((4-methoxyphenyl)sulfonamido)naphthalen-2-yl)propanoic acid]
0.6 µM	O=S(=O)(Nc1cc(Br)c(O)c2ccccc12)c1ccc(-c2ccccc2)cc1 [Compound 10, N-(3-bromo-4-hydroxynaphthalen-1-yl)-[1,1’-biphenyl]-4-sulfonamide]
7.3 µM	O=S(=O)(Nc1ccc(O)cc1)c1ccc(Br)cc1 [Compound 17, 4-bromo-N-(4-hydroxyphenyl)benzenesulfonamide]
9 µM	O=S(=O)(Nc1cccc(Br)c1)c1ccc(Br)cc1 [Compound 18, 4-bromo-N-(3-bromophenyl)benzenesulfonamide]

same assay, conditions: IDH1(R132H), vs compound 1

Fold increased inhibitory activity relative to compound 1	Structure (SMILES)
~ 2 fold	O=S(=O)(Nc1cc(Br)c(O)c2ccccc12)c1ccc(Br)cc1 [Compound 2, 4-bromo-N-(3-bromo-4-hydroxynaphthalen-1-yl)benzenesulfonamide]

same assay, conditions: IDH1(R132H), vs compound 2

Fold more active than compound 2	Structure (SMILES)
~ 4 ×	Cc1ccc(S(=O)(=O)Nc2cc(Br)c(O)c3ccccc23)cc1 [Compound 9, N-(3-bromo-4-hydroxynaphthalen-1-yl)-4-methylbenzenesulfonamide]

same assay, conditions: IDH1(R132H), vs compound 9

Structure (SMILES)	Fold less active than compound 9
Cc1ccc(S(=O)(=O)Nc2ccc(O)c3ccccc23)cc1 [Compound 12, N-(4-hydroxynaphthalen-1-yl)-4-methylbenzenesulfonamide]	~ 6 fold

same assay, conditions: compound screening at 50 μM

Structure (SMILES)	Inhibitory activity against IDH1(R132H), in words
O=S(=O)(Nc1ccc(O)c(Oc2ccccc2)c1)c1ccc(Br)cc1 [Compound 14, 4-bromo-N-(4-hydroxy-3-phenoxyphenyl)benzenesulfonamide]	Devoid of activity
O=S(=O)(Nc1ccccc1)c1ccc(Br)cc1 [Compound 19, 4-bromo-N-phenylbenzenesulfonamide]	inactive

Continued, values first:

Inhibitory activity against IDH1(R132H), in words	Structure (SMILES)
inactive	Cc1ccc(-c2cc(NS(=O)(=O)c3ccc(C)cc3)c3ccccc3c2O)cc1 [Compound 3, N-(4-hydroxy-3-(p-tolyl)naphthalen-1-yl)-4-methylbenzenesulfonamide]
inactive	O=S(=O)(Nc1cc(-c2ccc3ccccc3c2)c(O)c2ccccc12)c1ccc(Br)cc1 [Compound 4, 4-bromo-N-(1-hydroxy-[2,2’-binaphthalen]-4-yl)benzenesulfonamide]

tested on: BT142 glioma cells with R132H IDH1 mutation; assay: Inhibition of proliferation of glioma stem-like cells; type: cell-based, human; settings: 5 μM, 14 days treatment
Summary of the method: as §1

Structure (SMILES)	Activity against proliferation of BT142 glioma cells
Cc1ccc(-c2cc(NS(=O)(=O)c3ccc(C)cc3)c3ccccc3c2O)cc1 [Compound 3, N-(4-hydroxy-3-(p-tolyl)naphthalen-1-yl)-4-methylbenzenesulfonamide]	did not exhibit activity
Cc1ccc(S(=O)(=O)Nc2cc(Br)c(O)c3ccccc23)cc1 [Compound 9, N-(3-bromo-4-hydroxynaphthalen-1-yl)-4-methylbenzenesulfonamide]	strongly inhibited the growth; also recorded: strong activity
O=S(=O)(Nc1cc(Br)c(O)c2ccccc12)c1ccc(-c2ccccc2)cc1 [Compound 10, N-(3-bromo-4-hydroxynaphthalen-1-yl)-[1,1’-biphenyl]-4-sulfonamide]	strongly inhibited the growth; also recorded: strong activity
